The subject of the assay is L1210. In words: Cytotoxicity against mouse L1210 cells after 3 days by MTT assay. The conditions noted are these: L1210, 72 h. It counts as functional, cell-based. A digest of the protocol: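 Murine tumour cells under continuous drug exposure for 3 days. Growth inhibition measured by MTT assay. IC50 is the concentration inhibiting growth by 50%.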
(Tetrazolium dyes change colour on reduction, which living cells bring about.)

As usually defined, the IC50 is the concentration at which inhibition is half-maximal. The low end stands for greater potency in that assay, the high end for weaker potency in that assay.

In the case of `COc1c(O)c2c(c3cc(C(=O)N4CCc5c4c(O)c(OC)c4[nH]c(C(=O)N6C[C@H]7C[C@@]78C6=CC(=O)c6[nH]cc(C)c68)cc54)[nH]c13)CCN2C(N)=O` [(+)-CC-1065], the midpoint of inhibition, the IC50, lay at 0.03 nM.

The values are drawn from ChEMBL document CHEMBL1250434, “A novel achiral seco-cyclopropylpyrido[e]indolone (CPyI) analog of CC-1065 and the duocarmycins: synthesis, DNA interactions, in vivo anticancer and anti-parasitic evaluation” (Bioorg Med Chem, 2010).
